This note sets out measurements from ChEMBL document CHEMBL1143934, “Design and synthesis of biologically active analogues of vitamin K2: evaluation of their biological activities with cultured human cell lines” (Bioorg Med Chem, 2008).

One data set relates to MG-63. Briefly: Induction of apoptosis against human MG63 cells after 72 hrs. Type of data set: functional, cell-based. The method in brief: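 MG-63 osteosarcoma cells, double thymidine block (2.5 mM, 12 h each) for S-phase synchronization. Treated 3 days at 10^-5 and 10^-6 M in DMEM. Permeabilized with 0.2% Triton X plus RNase, 37 °C for 1 h. Stained with propidium iodide 50 µg/mL, 4 °C for 20 min. DNA content by flow cytometry, 488 nm. Mean ± SD of three independent experiments.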

In data set [1] the test system is Vitamin K-dependent gamma-carboxylase (Mus musculus). Briefly: Ratio of Vmax to Km assessed as 14CO2 incorporation for 30 mins.
Substrate in data set [2]: CC1=C(C/C=C(\C)CC/C=C(\C)CC/C=C(\C)CC/C=C(\C)CO)C(=O)c2ccccc2C1=O
In words: (§1) Activity for gamma-glutamylcarboxylase assessed as 14CO2 incorporation. The method in brief: (§2)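 Mouse liver microsomal γ-glutamylcarboxylase. Reduced (hydroquinone) vitamin K as cofactor, 8 concentrations. Fixed enzyme level with 3.6 mM FLEEL substrate. Buffer: 16 µM ProFIX19 propeptide, 1.4 mM NaH14CO3, 25 mM MOPS pH 7.0, 500 mM NaCl, 0.16% phosphatidylcholine, 0.16% CHAPS, 8 mM DTT, 0.8 M ammonium sulfate. 14CO2 incorporated into peptide over 30 min counted by scintillation. Km and Vmax from initial rates by double-reciprocal plot.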

Substrate in data set [3]: CC(C)=CCC/C(C)=C/CC/C(C)=C/CC/C(C)=C/CC1=C(C)C(=O)c2ccccc2C1=O
The data set is described as §1. The method in brief:
as §2

Substrate in data set [4]: CC1=C(C/C=C(\C)CC/C=C(\C)CC/C=C(\C)CC/C=C(\C)CO)C(=O)c2ccccc2C1=O
In words: (§3) Activity for gamma-glutamylcarboxylase assessed as 14CO2 incorporation for 30 mins. The essentials:
as §2

Substrate in data set [5]: CC(C)=CCC/C(C)=C/CC/C(C)=C/CC/C(C)=C/CC1=C(C)C(=O)c2ccccc2C1=O
The description is as §3. The method in brief:
as §2

Take `CC1=C(C/C=C(\C)CC/C=C(\C)CC/C=C(\C)CO)C(=O)c2ccccc2C1=O`: the Activity entry in the data set on MG-63 is “Dose-dependent effect”.

With `CC1=C(C/C=C(\C)CC/C=C(\C)C=O)C(=O)c2ccccc2C1=O`, in the data set on MG-63, the Activity entry was “Dose-dependent effect”.

With `CC1=C(C/C=C(\C)CC/C=C(\C)CO)C(=O)c2ccccc2C1=O`, the Activity entry with MG-63 was “Dose-dependent effect”.

With `CC(C)=CCC/C(C)=C/CC/C(C)=C/CC1=C(C)C(=O)c2ccccc2C1=O`, in the data set on MG-63, the Activity result was “Dose-dependent effect”.

`CC1=C(C/C=C(\C)CC/C=C(\C)CC/C=C(\C)C=O)C(=O)c2ccccc2C1=O`: in the data set with MG-63, the Activity entry is “Dose-dependent effect”.

As for `CC(C)=CCC/C(C)=C/CC1=C(C)C(=O)c2ccccc2C1=O`, the Activity entry in the data set on MG-63 was “Dose-dependent effect”.

For the molecule `CC(C)=CCC/C(C)=C/CC/C(C)=C/CC/C(C)=C/CC1=C(C)C(=O)c2ccccc2C1=O`, the Activity entry with MG-63 is “Dose-dependent effect”.

As for `CC1=C(C/C=C(\C)CC/C=C(\C)CC/C=C(\C)CC/C=C(\C)CO)C(=O)c2ccccc2C1=O`, the Activity result in the data set on MG-63 was “Dose-dependent effect”. Moreover, in data set [1], the Vmax/Km turned out to be 50 pmol/microM.

Turning to `CC1=C(C/C=C(\C)CC/C=C(\C)CC/C=C(\C)CC/C=C(\C)C=O)C(=O)c2ccccc2C1=O`, in the data set with MG-63, the Activity entry is “Dose-dependent effect”.

B1: Vitamin K-dependent gamma-carboxylase (Homo sapiens), P38435 (protein)
chain: MAVSAGSARTSPSSDKVQKDKAELISGPRQDSRIGKLLGFEWTDLSSWRRLVTLLNRPTDPASLAVFRFLFGFLMVLDIPQERGLSSLDRKYLDGLDVCRFPLLDALRPLPLDWMYLVYTIMFLGALGMMLGLCYRISCVLFLLPYWYVFLLDKTSWNNHSYLYGLLAFQLTFMDANHYWSVDGLLNAHRRNAHVPLWNYAVLRGQIFIVYFIAGVKKLDADWVEGYSMEYLSRHWLFSPFKLLLSEELTSLLVVHWGGLLLDLSAGFLLFFDVSRSIGLFFVSYFHCMNSQLFSIGMFSYVMLASSPLFCSPEWPRKLVSYCPRRLQQLLPLKAAPQPSVSCVYKRSRGKSGQKPGLRHQLGAAFTLLYLLEQLFLPYSHFLTQGYNNWTNGLYGYSWDMMVHSRSHQHVKITYRDGRTGELGYLNPGVFTQSRRWKDHADMLKQYATCLSRLLPKYNVTEPQIYFDIWVSINDRFQQRIFDPRVDIVQAAWSPFQRTSWVQPLLMDLSPWRAKLQEIKSSLDNHTEVVFIADFPGLHLENFVSEDLGNTSIQLLQGEVTVELVAEQKNQTLREGEKMQLPAGEYHKVYTTSPSPSCYMYVYVNTTELALEQDLAYLQELKEKVENGSETGPLPPELQPLLEGEVKGGPEPTPLVQTFLRRQQRLQEIERRRNTPFHERFFRFLLRKLYVFRRSFLMTCISLRNLILGRPSLEQLAQEVTYANLRPFEAVGELNPSNTDSSHSNPPESNPDPVHSEF
On to B1, for which the Km in data set [2] turned out to be 2 µM; in data set [3] it was 13.3 µM. Moreover, the Vmax in data set [4] stood at 99.9 pmol; in data set [5], 126 pmol.

By Km is commonly meant the substrate concentration at which the rate is half of its maximum.
